From ChEMBL document CHEMBL1157639, “Identification of inhibitors of drug-resistant Candida albicans strains from a library of bicyclic peptidomimetic compounds” (2010) come the findings set out here.

Assay [1] has as its target Secreted aspartic protease 2 (Candida albicans) (UniProt P0CS83). The assay can be described thus: Inhibition of Candida albicans SAP2 at 20 uM by spectrophotometry relative to pepstatin A. The method in brief: (§1)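 Sample was mixed with 1% (w/v) BSA substrate in 50 mM sodium citrate, pH 3.2, plus SAP2 protease (1 μg/mL stock solution) and incubated 30 min at 37 °C. The reaction was stopped with 10% TCA, kept 30 min on ice, and centrifuged; supernatant A280 was read. Percent inhibition was taken from ΔOD, with control proteinase minus proteinase plus pepstatin A set as 100%.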

Assay [2] has as its system Candida albicans. The assay can be described thus: Antifungal activity against pharmacoresistant Candida albicans AIDS68 infected in Wistar rat estrogen-dependent fungal vaginitis model assessed as fungal burden at 10 uM administered intravaginally 1 hr after fungal infection measured on day 1 after infection. The format is functional, Vagina. The method in brief:
(§2)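 Oophorectomized female Wistar rats (80-100 g) got 0.5 mg estradiol benzoate s.c. Six days later they were inoculated intravaginally with >10⁷ YPD-grown yeast cells (28 °C, washed, hemocytometer-counted) in 0.1 mL saline. Treatment was given intravaginally at 1, 24 and 48 h post-challenge. Burden was counted by culturing 100 μL vaginal fluid on Sabouraud-chloramphenicol (50 μg/mL) agar, as CFU/mL ×1000, through day 28.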

Assay [3] deals with Secreted aspartic protease 2 (Candida albicans) (UniProt P0CS83). Nature of the assay: Inhibition of Candida albicans SAP2 at 2 uM by spectrophotometry relative to pepstatin A. The method in brief:
as §1

Assay [4] relates to Candida albicans. The assay can be described thus: Antifungal activity against Candida albicans SA40 infected in Wistar rat estrogen-dependent fungal vaginitis model assessed as fungal burden at 10 uM administered intravaginally 48 hrs after fungal infection measured on day 5 after infection. Type of assay: functional, Vagina. The method in brief: (§3)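 Oophorectomized female Wistar rats (80-100 g), given 0.5 mg estradiol benzoate subcutaneously, were challenged intravaginally six days later with >10⁷ YPD-grown yeast cells in 0.1 mL saline. Compound at 10 μM was instilled intravaginally at 1, 24 and 48 h post-challenge. Vaginal fluid samples (100 μL) were plated on Sabouraud agar with chloramphenicol (50 μg/mL), and burden was expressed as CFU/mL ×1000.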

In assay [5] the test system is Candida albicans. Nature of the assay: Antifungal activity against Candida albicans SA40 infected in Wistar rat estrogen-dependent fungal vaginitis model assessed as fungal burden at 10 uM administered intravaginally 1 hr after fungal infection measured within 1 day of infection. Type of assay: functional, Vagina. The method in brief:
as §2

Assay [6] deals with Candida albicans. Nature of the assay: Antifungal activity against Candida albicans SA40 infected in Wistar rat estrogen-dependent fungal vaginitis model assessed as fungal burden at 10 uM administered intravaginally 48 hrs after fungal infection measured on day 7 after infection. The format is functional, Vagina. The method in brief:
as §3

Assay [7] relates to Candida albicans. The assay can be described thus: Antifungal activity against pharmacoresistant Candida albicans AIDS68 infected in Wistar rat estrogen-dependent fungal vaginitis model assessed as fungal burden at 10 uM administered intravaginally 24 hrs after fungal infection measured on day 2 after infection. Type of assay: functional, Vagina. The method in brief:
as §2

In assay [8] the test system is Candida albicans. Nature of the assay: Antifungal activity against Candida albicans SA40 infected in Wistar rat estrogen-dependent fungal vaginitis model assessed as fungal burden at 10 uM administered intravaginally 48 hrs after fungal infection measured on day 28 after infection. The format is functional, Vagina. The method in brief: as §2
The target of assay [9] is Secreted aspartic protease 2 (Candida albicans) (UniProt P0CS83). Nature of the assay: Inhibition of Candida albicans SAP2 at 0.02 uM by spectrophotometry relative to pepstatin A. The method in brief:
as §1

The target is the same in assay [10]. Nature of the assay: Inhibition of Candida albicans SAP2 at 10 uM by spectrophotometry relative to pepstatin A. The method in brief: as §1
Assay [11] concerns Candida albicans. The assay can be described thus: Antifungal activity against Candida albicans SA40 infected in Wistar rat estrogen-dependent fungal vaginitis model assessed as fungal burden at 10 uM administered intravaginally 48 hrs after fungal infection measured on day 21 after infection. The format is functional, Vagina. The method in brief:
as §3

Assay [12] has as its system Candida albicans. Nature of the assay: Antifungal activity against pharmacoresistant Candida albicans AIDS68 infected in Wistar rat estrogen-dependent fungal vaginitis model assessed as fungal burden at 10 uM administered intravaginally 48 hrs after fungal infection measured on day 14 after infection. Type of assay: functional, Vagina. The method in brief:
as §2

The test system of assay [13] is Candida albicans. The assay can be described thus: Antifungal activity against Candida albicans SA40 infected in Wistar rat estrogen-dependent fungal vaginitis model assessed as fungal burden at 10 uM administered intravaginally 48 hrs after fungal infection measured on day 14 after infection. The format is functional, Vagina. The method in brief: as §3
Assay [14] concerns Candida albicans. The assay can be described thus: Antifungal activity against Candida albicans SA40 infected in Wistar rat estrogen-dependent fungal vaginitis model assessed as fungal burden at 10 uM administered intravaginally 1 hr after fungal infection measured on day 1 after infection. The format is functional, Vagina. The method in brief: as §3
Assay [15] has as its system Candida albicans. The assay can be described thus: Antifungal activity against Candida albicans SA40 infected in Wistar rat estrogen-dependent fungal vaginitis model assessed as fungal burden at 10 uM administered intravaginally 24 hrs after fungal infection measured on day 2 after infection. Type of assay: functional, Vagina. The method in brief:
as §3

The test system of assay [16] is Candida albicans. The assay can be described thus: Antifungal activity against pharmacoresistant Candida albicans AIDS68 infected in Wistar rat estrogen-dependent fungal vaginitis model assessed as fungal burden at 10 uM administered intravaginally 48 hrs after fungal infection measured on day 28 after infection. The format is functional, Vagina. The method in brief:
as §2

For assay [17], the system named is Candida albicans. Nature of the assay: Antifungal activity against pharmacoresistant Candida albicans AIDS68 infected in Wistar rat estrogen-dependent fungal vaginitis model assessed as fungal burden at 10 uM administered intravaginally 48 hrs after fungal infection measured on day 7 after infection. Type of assay: functional, Vagina. The method in brief: as §2

For assay [18], the system named is Candida albicans. The assay can be described thus: Antifungal activity against pharmacoresistant Candida albicans AIDS68 infected in Wistar rat estrogen-dependent fungal vaginitis model assessed as fungal burden at 10 uM administered intravaginally 48 hrs after fungal infection measured on day 5 after infection. Type of assay: functional, Vagina. The method in brief:
as §2

The target of assay [19] is Secreted aspartic protease 2 (Candida albicans) (UniProt P0CS83). Nature of the assay: Inhibition of Candida albicans SAP2 at 10 uM by spectrophotometry. The method in brief: as §1
Chain of Secreted aspartic protease 2 (Candida albicans) (P0CS83 57-398 limits assumed): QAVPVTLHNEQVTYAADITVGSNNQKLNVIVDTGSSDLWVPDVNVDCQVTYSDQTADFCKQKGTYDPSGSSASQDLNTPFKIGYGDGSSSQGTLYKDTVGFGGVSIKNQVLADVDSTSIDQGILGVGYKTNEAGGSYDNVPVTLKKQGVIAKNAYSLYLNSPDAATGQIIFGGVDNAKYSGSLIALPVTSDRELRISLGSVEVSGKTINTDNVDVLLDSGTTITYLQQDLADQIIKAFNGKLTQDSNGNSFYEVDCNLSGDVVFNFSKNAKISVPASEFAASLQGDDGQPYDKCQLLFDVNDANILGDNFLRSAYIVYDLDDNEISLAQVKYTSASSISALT

As usually defined, the inhibition is the share of the control response that was lost under treatment.

In assay [1], `O=C(NCCO)[C@@H]1O[C@H]2CN(Cc3ccccc3)C(=O)[C@@H]1O2` returned an inhibition of 71%.

In turn, `CC(C)C[C@H](CO)NC(=O)[C@@H]1O[C@H]2CN(Cc3ccccc3)C(=O)[C@H]1O2` showed an inhibition in [1] of 29%.

Consider `CC(C)C[C@@H](CO)NC(=O)[C@@H]1O[C@H]2CN(Cc3ccccc3)C(=O)[C@@H]1O2`, for which the Activity turned out to be 61.6 ×10³ CFU/ml in the assay on Candida albicans [2]; 35.8 ×10³ CFU/ml with Candida albicans [4]; 100 ×10³ CFU/ml in the assay on Candida albicans [5]; 28.8 ×10³ CFU/ml with Candida albicans [6]; 55.4 ×10³ CFU/ml with Candida albicans [7]; 2.2 ×10³ CFU/ml with Candida albicans [8]. Also, the Activity in the assay with Candida albicans [11] was 4.2 ×10³ CFU/ml; with Candida albicans [12], 11.2 ×10³ CFU/ml; with Candida albicans [13] it was 14 ×10³ CFU/ml; in the assay on Candida albicans [14], 61 ×10³ CFU/ml; in the assay with Candida albicans [15], 58 ×10³ CFU/ml; in the assay on Candida albicans [16], 0 ×10³ CFU/ml. Further, the Activity in the assay on Candida albicans [17] was found to be 22.8 ×10³ CFU/ml; with Candida albicans [18], 26.8 ×10³ CFU/ml. Further, the inhibition in assay [3] came to 6.9%; in assay [9], 1.4%; in [10], 61%; in assay [1], 71%.

As for `C[C@@H](CO)NC(=O)[C@@H]1O[C@H]2CN(Cc3ccccc3)C(=O)[C@@H]1O2`, the inhibition in [1] was found to be 35%.

In the case of `O=C1[C@@H]2O[C@H](CN1Cc1ccccc1)O[C@H]2C(=O)N1CCC[C@@H]1CO`, the inhibition in assay [1] stood at 34%.

Take `O=C([C@@H]1O[C@H]2CN(Cc3ccccc3)C(=O)[C@@H]1O2)N1CCSCC1`: the inhibition in [1] amounted to 58%.

Regarding `CCOC(=O)N1CCN(C(=O)[C@@H]2O[C@H]3CN(Cc4ccccc4)C(=O)[C@@H]2O3)CC1`, the inhibition was 19% in assay [10], 74% in [1] and 10% in [19].

On to `CC(C)C[C@@H](CO)NC(=O)[C@H]1OC2CN(Cc3ccccc3)C(=O)C1O2` (single isomer, unassigned), for which the inhibition in [1] was found to be 33%.

`CC(C)C[C@H](CO)NC(=O)[C@H]1O[C@@H]2CN(Cc3ccccc3)C(=O)[C@@H]1O2`: the inhibition in assay [1] was determined as 60%.

As to `CC(C)C[C@@H](CO)N(Cc1ccccc1)C(=O)[C@@H]1O[C@H]2CN(Cc3ccccc3)C(=O)[C@@H]1O2`, in assay [1], the inhibition came out at 35%.

Consider `O=C([C@@H]1O[C@H]2CN(Cc3ccccc3)C(=O)[C@@H]1O2)N1CCOCC1`, for which the inhibition in assay [10] amounted to 92%; in assay [1] it was 62%; in assay [19], 31%.

In turn, `O=C(N[C@@H](CO)c1ccccc1)[C@@H]1O[C@H]2CN(Cc3ccccc3)C(=O)[C@@H]1O2` came in with an inhibition in assay [1] of 31%.

In the case of `O=C([C@@H]1O[C@H]2CN(Cc3ccccc3)C(=O)[C@@H]1O2)N1CCCNCC1`, the inhibition was determined as 19% in assay [10], 63% in assay [1] and 10% in [19].

Regarding `O=C1[C@@H]2O[C@H](CN1Cc1ccccc1)O[C@H]2C(=O)N1CCC[C@H]1CO`, the inhibition in assay [1] was 48%.

With `O=C([C@@H]1O[C@H]2CN(Cc3ccccc3)C[C@@H]1O2)N1CCOCC1`, the inhibition worked out at 6% in assay [10] and 2% in assay [19].

In turn, `O=C([C@H]1O[C@H]2CN(Cc3ccccc3)C(=O)[C@@H]1O2)N1CCCCC1` displayed an inhibition in assay [1] of 50%.

`NCCNC(=O)[C@@H]1O[C@H]2CN(Cc3ccccc3)C(=O)[C@@H]1O2` yielded an inhibition in assay [1] of 63%.

`O=C(N[C@H](CO)Cc1ccccc1)[C@@H]1O[C@H]2CN(Cc3ccccc3)C(=O)[C@@H]1O2` returned an inhibition in assay [1] of 30%.

As to `CCCCNC(=O)[C@@H]1O[C@@H]2O[C@H]1C(=O)N(Cc1ccccc1)[C@H]2Cc1ccccc1`, the figures for the inhibition in assay [10] and in [19] were 42% and 8%, respectively.

In assay [1], `O=C(NCCCO)[C@@H]1O[C@H]2CN(Cc3ccccc3)C(=O)[C@@H]1O2` gave an inhibition of 23%.

As for `O=C([C@@H]1O[C@H]2CN(Cc3ccccc3)C(=O)[C@@H]1O2)N1CCN(CCO)CC1`, the inhibition worked out at 92% in [10], 58% in assay [1] and 31% in assay [19].

In the case of `CCCCCNC(=O)[C@@H]1O[C@H]2CN(Cc3ccccc3)C(=O)[C@@H]1O2`, the figures for the inhibition in assay [10] and in assay [19] were 87% and 22%, respectively.

In the case of `CC(NC(=O)[C@@H]1O[C@@H]2O[C@H]1C(=O)N(Cc1ccccc1)[C@H]2Cc1ccccc1)c1ccccc1` (stereo partly drawn), the inhibition in [10] was 42%; in [19], 8%.

In the case of `CCCNC(=O)[C@@H]1O[C@@]2(c3ccccc3)CN(C(c3ccccc3)c3ccccc3)C[C@@H]1O2`, the inhibition in [10] turned out to be 12%; in assay [19], 3%.

In the case of `O=C(NCC(F)(F)F)[C@@H]1O[C@@]2(c3ccccc3)CN(C(c3ccccc3)c3ccccc3)C[C@@H]1O2`, the inhibition came out at 12% in assay [10] and 3% in assay [19].

Turning to `O=C([C@@H]1O[C@@H]2O[C@H]1C(=O)N(Cc1ccccc1)[C@H]2Cc1ccccc1)N1CCCNCC1`, the inhibition in assay [10] stood at 87%; in assay [19], 17%.

Consider `O=C(NC1CC1)[C@@H]1O[C@H]2CN(Cc3ccccc3)C[C@@H]1O2`, for which the inhibition came to 13% in assay [10] and 3% in [19].

With `CCCCNC(=O)[C@@H]1O[C@@]2(c3ccccc3)CN(C(c3ccccc3)c3ccccc3)C[C@@H]1O2`, the figures for the inhibition in assay [10] and in [19] were 12% and 3%, respectively.

In assay [1], `O=C(N[C@@H](CO)Cc1ccccc1)[C@@H]1O[C@H]2CN(Cc3ccccc3)C(=O)[C@@H]1O2` came in with an inhibition of 29%.
